From ChEMBL document CHEMBL3784976 (J Med Chem, 2016)
Active and inactive are the calls of the source. The rule behind the calls is not given here.

Tests used:
[1] = test system: Rattus norvegicus; test: Antinociceptive activity in po dosed Harlan Sprague-Dawley rat assessed as inhibition of AITC-induced paw flinches pretreated for 1 hr followed by AITC injection measured for 1 min post injection; format: functional, organism-based
How it was run: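 Rats were dosed orally with vehicle (2% HPMC/1% Tween-80) or antagonist at 1, 3, 10 or 30 mg/kg. After 1 h, 0.1% AITC was injected into the left ventral hind paw. Flinching was recorded over the first minute post-injection. Unbound plasma concentrations were measured at 1 h (n = 8 per dose).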

[2] = test system: Jurkat; test: Displacement of [3H]DTG from sigma receptor in human Jurkat cells assessed as remaining radioligand binding at 10 uM after 120 mins by scintillation counting method relative to control; format: cell-based
[3] = AUC (infinity) in rat at 30 mg/kg, po; format: ADME, organism-based; parameters: dose 30 mg/kg, time infinity, route oral; details: in vivo
How it was run: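 Rat oral PK at 30 mg/kg (10 mg/kg for one analogue) in 1% Tween 80/2% HPMC/97% water with methanesulfonic acid, pH 2.2.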

[4] = molecular target: Cannabinoid receptor 1 (Homo sapiens) (UniProt P21554); test: Displacement of [3H]CP-55940 from human recombinant CB1 receptor expressed in CHO cells assessed as remaining radioligand binding at 10 uM after 120 mins by scintillation counting method relative to control; format: cell-based
[5] = organism: Rattus norvegicus; test: Displacement of [3H]nitrendipine from L-type calcium channel dihydropyridine binding site in rat cerebral cortex assessed as remaining radioligand binding at 10 uM after 90 mins by scintillation counting method relative to control; format: tissue-based
[6] = Apparent intrinsic clearance in human liver microsomes; format: ADME; details: read-out: CLH(app)
[7] = molecular target: Beta-2 adrenergic receptor (Homo sapiens) (UniProt P07550); test: Displacement of (-)-[3H]CGP-12177 from human recombinant adrenergic beta2 receptor expressed in CHO cells assessed as remaining radioligand binding at 10 uM after 120 mins by scintillation counting method relative to control; format: cell-based
Beta-2 adrenergic receptor (Homo sapiens), sequence (P07550 whole entry, looked up): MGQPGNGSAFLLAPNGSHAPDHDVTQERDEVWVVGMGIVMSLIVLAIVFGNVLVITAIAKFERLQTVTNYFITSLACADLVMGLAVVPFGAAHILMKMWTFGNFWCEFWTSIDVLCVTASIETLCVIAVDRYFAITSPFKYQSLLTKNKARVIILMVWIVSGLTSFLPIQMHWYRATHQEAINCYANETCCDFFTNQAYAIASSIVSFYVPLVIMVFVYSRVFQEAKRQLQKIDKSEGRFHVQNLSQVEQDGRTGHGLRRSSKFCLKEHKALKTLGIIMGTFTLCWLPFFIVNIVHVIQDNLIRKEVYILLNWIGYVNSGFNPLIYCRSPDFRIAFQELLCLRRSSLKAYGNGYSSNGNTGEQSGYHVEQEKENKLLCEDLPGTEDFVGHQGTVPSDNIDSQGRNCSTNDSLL

[8] = test system: Plasma; test: Unbound plasma concentration in Harlan Sprague-Dawley rat model of AITC-induced flinching at 10 mg/kg, po at 1 hr; format: ADME, organism-based; details: in vivo
How it was run: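 Rats were given vehicle (2% HPMC/1% Tween-80) or compound orally at 1, 3, 10 or 30 mg/kg. After 1 h, 0.1% AITC was injected into one left ventral hind paw, and nocifensive flinching was recorded over the first minute. Unbound plasma concentration was measured at 1 h, n = 8 per dose. In vivo IC50/IC90 came from the exposure–response relationship across individual animals.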

[9] = molecular target: Histamine H2 receptor (Homo sapiens) (UniProt P25021); test: Displacement of [125I]APT from human recombinant histamine H2 receptor expressed in CHO cells assessed as remaining radioligand binding at 10 uM after 120 mins by scintillation counting method relative to control; format: cell-based
[10] = Ratio of unbound plasma concentration in Harlan Sprague-Dawley rat model of AITC-induced flinching at 30 mg/kg, po to IC50 for rat TRPA1 expressed in tetracycline-inducible T-REx expression system transfected CHO cells by 45Ca2+ uptake assay; format: ADME, organism-based; details: in vivo
How it was run: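 Rats dosed orally at 1, 3, 10 or 30 mg/kg in 2% HPMC/1% Tween-80 vehicle. After 1 h, unbound plasma concentration measured (n = 8 per dose), intraplantar AITC (0.1%) given and flinching scored over the first minute. Unbound concentration divided by in vitro rat TRPA1 45Ca2+ IC50.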

[11] = molecular target: Transient receptor potential cation channel subfamily M member 8 (Rattus norvegicus) (UniProt Q8R455); test: Antagonist activity at rat TRPM8 assessed as inhibition of icilin-induced Ca2+ influx up to 10 uM preincubated for 2.5 mins followed by icilin addition measured for 1 min by luminescence assay
Transient receptor potential cation channel subfamily M member 8 (Rattus norvegicus), sequence (Q8R455 whole entry, looked up): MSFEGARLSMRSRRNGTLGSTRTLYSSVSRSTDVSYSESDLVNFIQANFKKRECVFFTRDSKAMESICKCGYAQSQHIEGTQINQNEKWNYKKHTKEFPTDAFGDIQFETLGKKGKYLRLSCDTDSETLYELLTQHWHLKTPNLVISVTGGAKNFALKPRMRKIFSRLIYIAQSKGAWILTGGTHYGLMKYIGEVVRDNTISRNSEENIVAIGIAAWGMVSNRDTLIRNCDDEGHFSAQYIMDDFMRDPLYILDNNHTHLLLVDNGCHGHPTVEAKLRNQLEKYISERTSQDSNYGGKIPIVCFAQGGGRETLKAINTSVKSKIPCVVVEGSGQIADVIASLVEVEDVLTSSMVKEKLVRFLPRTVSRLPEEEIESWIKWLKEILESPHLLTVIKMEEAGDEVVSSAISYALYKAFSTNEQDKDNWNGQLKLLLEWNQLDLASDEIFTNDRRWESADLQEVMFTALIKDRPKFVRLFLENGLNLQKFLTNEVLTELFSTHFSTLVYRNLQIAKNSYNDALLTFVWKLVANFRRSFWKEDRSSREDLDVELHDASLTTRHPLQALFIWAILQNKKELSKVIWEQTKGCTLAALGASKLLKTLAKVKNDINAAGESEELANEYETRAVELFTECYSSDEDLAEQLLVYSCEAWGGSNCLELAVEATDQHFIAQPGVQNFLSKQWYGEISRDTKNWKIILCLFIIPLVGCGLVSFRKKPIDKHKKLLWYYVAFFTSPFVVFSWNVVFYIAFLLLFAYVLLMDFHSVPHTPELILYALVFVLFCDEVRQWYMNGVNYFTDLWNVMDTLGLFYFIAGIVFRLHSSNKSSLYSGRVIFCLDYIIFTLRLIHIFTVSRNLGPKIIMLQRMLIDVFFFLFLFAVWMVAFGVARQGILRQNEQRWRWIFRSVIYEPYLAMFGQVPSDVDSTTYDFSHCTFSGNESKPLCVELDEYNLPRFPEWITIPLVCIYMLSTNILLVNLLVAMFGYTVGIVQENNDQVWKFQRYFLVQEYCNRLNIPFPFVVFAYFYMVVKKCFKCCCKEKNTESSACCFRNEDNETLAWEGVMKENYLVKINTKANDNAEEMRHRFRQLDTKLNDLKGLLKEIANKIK

[12] = molecular target: 5-hydroxytryptamine receptor 4 (Homo sapiens) (UniProt Q13639); test: Displacement of [3H]GR-113808 from human recombinant 5HT4E receptor expressed in CHO cells assessed as remaining radioligand binding at 10 uM after 60 mins by scintillation counting method relative to control; format: cell-based
[13] = molecular target: 5-hydroxytryptamine receptor 1B (Rattus norvegicus) (UniProt P28564); test: Displacement of [125I]CYP from 5HT1B receptor in rat cerebral cortex assessed as remaining radioligand binding at 10 uM after 120 mins by scintillation counting method relative to control; format: tissue-based
5-hydroxytryptamine receptor 1B (Rattus norvegicus), sequence (P28564 whole entry): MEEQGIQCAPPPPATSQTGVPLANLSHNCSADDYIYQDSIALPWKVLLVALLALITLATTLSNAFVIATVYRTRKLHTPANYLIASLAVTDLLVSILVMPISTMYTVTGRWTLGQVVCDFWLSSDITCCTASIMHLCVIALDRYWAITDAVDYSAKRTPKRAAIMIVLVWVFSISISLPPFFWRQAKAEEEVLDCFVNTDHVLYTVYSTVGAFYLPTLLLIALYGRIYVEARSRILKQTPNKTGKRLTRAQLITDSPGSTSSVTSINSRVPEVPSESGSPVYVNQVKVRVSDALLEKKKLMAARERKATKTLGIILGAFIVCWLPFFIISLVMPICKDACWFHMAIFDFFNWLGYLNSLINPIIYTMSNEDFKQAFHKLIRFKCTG

[14] = molecular target: 5-hydroxytryptamine receptor 1A (Homo sapiens) (UniProt P08908); test: Displacement of [3H]8-OH-DPAT from human recombinant 5HT1A receptor expressed in HEK293 cells assessed as remaining radioligand binding at 10 uM after 60 mins by scintillation counting method relative to control; format: cell-based
[15] = molecular target: D(2) dopamine receptor (Homo sapiens) (UniProt P14416); test: Displacement of [3H]methyl-spiperone from human recombinant dopamine D2S receptor expressed in HEK293 cells assessed as remaining radioligand binding at 10 uM after 60 mins by scintillation counting method relative to control; format: cell-based
[16] = molecular target: Histamine H3 receptor (Homo sapiens) (UniProt Q9Y5N1); test: Displacement of [3H]Na-Me-histamine from human recombinant histamine H3 receptor expressed in CHO cells assessed as remaining radioligand binding at 10 uM after 60 mins by scintillation counting method relative to control; format: cell-based
Histamine H3 receptor (Homo sapiens), sequence (Q9Y5N1 whole entry): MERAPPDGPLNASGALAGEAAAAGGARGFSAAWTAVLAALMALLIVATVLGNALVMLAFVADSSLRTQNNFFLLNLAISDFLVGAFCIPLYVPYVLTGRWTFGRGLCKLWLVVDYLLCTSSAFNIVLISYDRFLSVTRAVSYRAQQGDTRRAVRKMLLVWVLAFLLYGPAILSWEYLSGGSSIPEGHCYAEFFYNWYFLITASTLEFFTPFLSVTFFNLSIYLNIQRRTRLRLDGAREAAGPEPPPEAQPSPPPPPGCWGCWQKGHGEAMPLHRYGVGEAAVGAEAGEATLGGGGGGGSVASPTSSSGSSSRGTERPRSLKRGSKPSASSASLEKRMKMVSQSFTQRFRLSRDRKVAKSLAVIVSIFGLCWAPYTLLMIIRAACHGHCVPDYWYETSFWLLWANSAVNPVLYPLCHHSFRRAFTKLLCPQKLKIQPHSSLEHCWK

[17] = molecular target: Sodium channel protein type 9 subunit alpha (Mus musculus) (UniProt Q62205); test: Inhibition of Nav1.7 in mouse DRG neurons at 10 uM relative to control
[18] = molecular target: Cytochrome P450 3A4 (Homo sapiens, UniProt P08684); test: Inhibition of CYP3A4 in human liver microsomes using midazolam as substrate by LC-MS/MS analysis in presence of NADPH; format: ADME
[19] = Volume of distribution at steady state in rat at 0.5 mg/kg, iv as single dose; format: ADME, organism-based; details: in vivo, read-out: Vdss
How it was run: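 Single intravenous dose of 0.5 mg/kg given to rats, formulated in 100% DMSO.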

[20] = molecular target: Adenosine receptor A2a (Homo sapiens) (UniProt P29274); test: Displacement of [3H]CGS-21680 from human recombinant adenosine A2A receptor expressed in HEK293 cells assessed as remaining radioligand binding at 10 uM after 120 mins by scintillation counting method relative to control; format: cell-based
Adenosine receptor A2a (Homo sapiens), sequence (P29274 whole entry): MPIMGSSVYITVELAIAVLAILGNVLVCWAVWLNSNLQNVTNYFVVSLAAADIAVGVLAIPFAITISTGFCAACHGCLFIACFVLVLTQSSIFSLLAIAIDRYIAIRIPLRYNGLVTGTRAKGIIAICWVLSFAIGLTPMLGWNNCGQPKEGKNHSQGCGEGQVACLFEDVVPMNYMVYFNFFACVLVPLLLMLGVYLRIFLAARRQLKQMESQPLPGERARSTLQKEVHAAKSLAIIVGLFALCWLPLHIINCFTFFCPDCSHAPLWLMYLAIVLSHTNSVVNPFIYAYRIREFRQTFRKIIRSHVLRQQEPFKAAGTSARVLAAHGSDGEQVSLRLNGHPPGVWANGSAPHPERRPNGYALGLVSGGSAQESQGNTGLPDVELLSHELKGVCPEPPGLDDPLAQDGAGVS

[21] = Oral bioavailability in rat at 30 mg/kg; format: ADME, organism-based; details: in vivo
How it was run: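 Rats dosed orally at 30 mg/kg, or 10 mg/kg for one analogue, in 1% Tween 80/2% HPMC/97% water with methanesulfonic acid, pH 2.2.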

[22] = molecular target: Urotensin-2 receptor (Homo sapiens) (UniProt Q9UKP6); test: Displacement of [125I]urotensin-2 from human recombinant urotensin-2 receptor expressed in CHO cells assessed as remaining radioligand binding at 10 uM after 120 mins by scintillation counting method relative to control; format: cell-based
[23] = molecular target: Transient receptor potential cation channel subfamily A member 1 (Homo sapiens, UniProt O75762); test: Antagonist activity at human TRPA1 expressed in tetracycline-inducible T-REx expression system transfected CHO cells assessed as inhibition of AITC-induced Ca2+ influx preincubated for 2 mins followed by AITC addition measured for 2 mins by Fluo-4 dye based FLIPR assay; format: cell-based
Transient receptor potential cation channel subfamily A member 1 (Homo sapiens, UniProt O75762), sequence (O75762 whole entry): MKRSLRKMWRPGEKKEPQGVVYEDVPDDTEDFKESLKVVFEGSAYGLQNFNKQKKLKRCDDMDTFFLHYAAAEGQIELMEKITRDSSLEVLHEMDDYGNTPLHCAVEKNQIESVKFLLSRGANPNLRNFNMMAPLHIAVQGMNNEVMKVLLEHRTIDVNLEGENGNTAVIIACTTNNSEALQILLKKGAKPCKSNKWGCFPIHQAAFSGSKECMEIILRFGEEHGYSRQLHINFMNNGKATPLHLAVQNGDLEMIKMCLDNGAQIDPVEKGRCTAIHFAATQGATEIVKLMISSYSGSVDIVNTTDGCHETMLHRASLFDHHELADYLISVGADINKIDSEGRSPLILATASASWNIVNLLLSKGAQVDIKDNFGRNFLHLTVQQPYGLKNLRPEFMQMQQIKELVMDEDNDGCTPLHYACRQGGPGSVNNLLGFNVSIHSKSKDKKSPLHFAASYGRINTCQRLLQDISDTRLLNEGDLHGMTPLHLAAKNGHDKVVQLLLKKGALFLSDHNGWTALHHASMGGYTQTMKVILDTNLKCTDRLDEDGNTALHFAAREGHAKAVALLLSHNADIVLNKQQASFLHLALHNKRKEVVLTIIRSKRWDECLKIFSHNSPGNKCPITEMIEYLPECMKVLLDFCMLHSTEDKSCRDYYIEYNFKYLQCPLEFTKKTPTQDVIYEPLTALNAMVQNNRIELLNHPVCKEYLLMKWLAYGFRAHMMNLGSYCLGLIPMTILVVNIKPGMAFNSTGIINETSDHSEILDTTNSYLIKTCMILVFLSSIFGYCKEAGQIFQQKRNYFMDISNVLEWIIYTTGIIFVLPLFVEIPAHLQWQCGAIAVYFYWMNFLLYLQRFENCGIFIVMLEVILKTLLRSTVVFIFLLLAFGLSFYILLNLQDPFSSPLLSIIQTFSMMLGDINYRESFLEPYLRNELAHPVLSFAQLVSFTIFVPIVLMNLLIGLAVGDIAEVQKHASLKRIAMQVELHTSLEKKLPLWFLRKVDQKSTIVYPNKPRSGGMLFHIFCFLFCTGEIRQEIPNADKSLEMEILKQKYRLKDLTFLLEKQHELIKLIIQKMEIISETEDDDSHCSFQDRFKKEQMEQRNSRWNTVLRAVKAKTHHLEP

[24] = molecular target: Transient receptor potential cation channel subfamily A member 1 (Rattus norvegicus, UniProt Q6RI86); test: Agonist activity at rat TRPA1 expressed in tetracycline-inducible T-REx expression system transfected CHO cells by 45Ca2+ uptake assay; format: cell-based
Transient receptor potential cation channel subfamily A member 1 (Rattus norvegicus, UniProt Q6RI86), sequence (Q6RI86 whole entry): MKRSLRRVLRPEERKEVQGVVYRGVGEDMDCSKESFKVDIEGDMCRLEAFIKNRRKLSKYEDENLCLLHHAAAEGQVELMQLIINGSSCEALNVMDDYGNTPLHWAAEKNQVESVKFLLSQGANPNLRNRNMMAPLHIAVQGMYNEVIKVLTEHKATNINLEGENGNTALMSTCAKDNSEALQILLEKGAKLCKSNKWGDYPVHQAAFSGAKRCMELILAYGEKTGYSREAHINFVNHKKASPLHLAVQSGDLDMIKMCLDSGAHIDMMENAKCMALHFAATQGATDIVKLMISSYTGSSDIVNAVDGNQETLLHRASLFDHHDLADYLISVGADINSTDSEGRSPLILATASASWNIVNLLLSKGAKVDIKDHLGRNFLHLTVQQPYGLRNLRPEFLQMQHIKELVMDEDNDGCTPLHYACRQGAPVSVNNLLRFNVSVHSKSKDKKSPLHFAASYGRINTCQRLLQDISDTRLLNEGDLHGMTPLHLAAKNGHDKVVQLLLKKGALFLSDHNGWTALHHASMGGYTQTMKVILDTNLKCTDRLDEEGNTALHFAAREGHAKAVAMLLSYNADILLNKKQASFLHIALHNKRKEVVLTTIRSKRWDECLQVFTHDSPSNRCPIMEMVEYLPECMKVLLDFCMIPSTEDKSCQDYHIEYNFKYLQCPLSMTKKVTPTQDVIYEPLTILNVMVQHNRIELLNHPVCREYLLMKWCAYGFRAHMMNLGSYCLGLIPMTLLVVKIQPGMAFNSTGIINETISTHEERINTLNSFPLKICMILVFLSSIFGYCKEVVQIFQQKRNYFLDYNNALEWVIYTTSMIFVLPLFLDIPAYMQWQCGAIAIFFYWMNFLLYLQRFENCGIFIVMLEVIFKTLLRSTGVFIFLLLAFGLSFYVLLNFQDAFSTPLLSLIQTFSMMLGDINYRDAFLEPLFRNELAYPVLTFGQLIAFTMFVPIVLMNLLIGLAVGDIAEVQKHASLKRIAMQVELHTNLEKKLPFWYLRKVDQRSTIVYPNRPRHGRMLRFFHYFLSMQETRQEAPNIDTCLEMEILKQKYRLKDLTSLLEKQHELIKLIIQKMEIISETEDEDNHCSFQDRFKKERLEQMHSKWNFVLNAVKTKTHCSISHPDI

[25] = Fraction unbound in rat plasma; format: ADME, cell-free

AUC(0-inf) [3]: 19.8 µM·h
Activity [4]: > 77%
Activity [5]: > 77%
microsomal CLint [6]: < 14 µL/min/mg
Activity [7]: > 77%
Cp(f) [8]: 580 nM
Activity [9]: > 77%
Ratio [10]: 30.3
inhibition [11]: inactive
Activity [12]: > 77%
Activity [13]: > 77%
Activity [14]: > 77%
Activity [15]: > 77%
Activity [16]: > 77%
inhibition [17]: 10%
IC50 [18]: > 27 µM
Vd [19]: 1.7 L/kg
Activity [20]: > 77%
bioavailability [21]: 60%
Activity [22]: > 77%
IC50 [23]: 0.02 µM
EC50 [24]: > 40 µM
fraction unbound [25]: 0.289
Compound: Cn1cnc2ncn(Cc3nc(CCc4ccc(Cl)cc4)no3)c(=O)c21
inhibition [1]: Dose-dependent effect
Activity [2]: > 77%
